Each structure is given as a SMILES string. Where two headings read alike, the source gives them in different places.

Experimental findings from publication PMC5568800 (Investigative ophthalmology & visual science, 2009) are described below.

The target in assay [1] is X2IRBP (second module of Xenopus IRBP), wild-type sequence. In kind it is binding. The settings on record: read-out: Kd, Enhancement. An outline of the steps:
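Purified X2IRBP (Xenopus IRBP 313–612; His-fusion, TEV-cleaved, Ni and anion-exchange purified; quantified by A280 and amino acid analysis) was titrated with all-trans or 11-cis retinol. 11-cis retinol was made by NaBH4 reduction of 11-cis retinal. For all-trans, nonspecific signal from titration into fluorescence-matched NAT was subtracted and three independent titrations were averaged. Kd came from a nonlinear least-squares single-site-class fit.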

For assay [2] the target is unchanged. Put plainly: Titration monitoring quenching of tryptophan. The settings on record: read-out: Kd, Quenching, excitation 280 nm, emission 340 nm. Type of assay: binding. The essentials:
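Purified X2IRBP (Xenopus IRBP 313–612, TEV-cleaved His-fusion, Ni plus Q Sepharose purified) was titrated with all-trans or 11-cis retinol (ethanol stocks). Protein fluorescence at 340 nm (excitation 280 nm) was normalized to maximal quenching. All-trans data were averaged over three independent titrations. Kd and N came from a nonlinear least-squares fit to a noninteracting single-site-class binding equation.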

Assay [3] addresses W450F X2IRBP. Put plainly: Titration monitoring enhancement of retinol fluorescence, W450F mutant. Type of assay: binding, Xenopus. An outline of the steps: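 All-trans retinol titration of the E. coli-expressed, TEV-cleaved Xenopus X2IRBP mutant, read as retinol fluorescence enhancement (ex 330 nm, em 480 nm). Nonspecific signal was subtracted using a titration into fluorescence-matched NAT solution, and the inner filter effect was corrected graphically. Three independent titrations were averaged. Kd from a nonlinear least-squares fit assuming a single type of noninteracting site.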

Assay [4] deals with W587F X2IRBP. Description: Titration monitoring enhancement of retinol fluorescence, W587F mutant. The conditions noted are these: read-out: Kd, Enhancement, 11-cis retinol, excitation 324 nm, emission 475 nm, Figure 7. Type of assay: binding, Xenopus. An outline of the steps:
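The W587F mutant was introduced into X2IRBP-pET30 by site-directed mutagenesis, sequence-verified, then expressed in E. coli BLR(DE3) (1 mM IPTG, 22°C, 18 h) and purified by Ni-affinity, TEV cleavage and Q Sepharose. 11-cis retinol, made by NaBH4 reduction of 11-cis retinal and HPLC-checked, was titrated in. Kd came from a nonlinear least-squares single-site-class fit.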

The target of assay [5] is W587F X2IRBP. Put plainly: Titration monitoring quenching of tryptophan fluorescence, W587F mutant. In kind it is binding, Xenopus.
In assay [6] the test system is X2IRBP. In kind it is binding, Xenopus. The conditions noted are these: oleic acid 0.67 to 2.66 μM; X2IRBP 1 μM; retinol fluorescence enhancement. The essentials:
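X2IRBP (1 μM; recombinant Xenopus, tag removed by TEV) titrated with all-trans or 11-cis retinol in the presence of oleic acid at 0.67 to 2.66 μM. Binding followed by retinol fluorescence enhancement (ex 330 nm, em 480 nm).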

The target of assay [7] is X2IRBP (second module of Xenopus IRBP), wild-type sequence. Put plainly: Energy transfer titration, X2IRBP of wild-type sequence. In kind it is binding. The conditions noted are these: read-out: Kd, Energy Transfer; all-trans retinol; excitation 280 nm, emission 480 nm; Figure 4. An outline of the steps:
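X2IRBP (Xenopus IRBP residues 313–612) was expressed in E. coli BLR(DE3) as a His-tag fusion, TEV-cleaved, and purified by Ni-affinity and Q Sepharose. Concentration was set by A280 and amino acid analysis. All-trans retinol from fresh ethanol stocks was titrated in. Three independent titrations were averaged. Kd and N came from a nonlinear least-squares fit assuming a single class of noninteracting sites.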

Assay [8] deals with W450F X2IRBP. Description: Titration monitoring quenching of tryptophan fluorescence, W450F mutant. In kind it is binding, Xenopus. The settings on record: all-trans retinol, excitation 280 nm, emission 340 nm. The essentials: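 Intrinsic tryptophan fluorescence quenching (ex 280 nm, em 340 nm) of tag-free recombinant Xenopus X2IRBP mutants during all-trans retinol titration. Signal normalized to the maximum quenching. Runs alternated between the W450F and W587F proteins, three titrations each, and were averaged. Binding parameters from a nonlinear least-squares fit to a single-class, noninteracting-site equation.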

Assay [9] deals with W450F X2IRBP. Description: Energy transfer titration, W450F mutant. Type of assay: binding, Xenopus. The settings on record: read-out: Kd, Energy Transfer, all-trans retinol, Figure 4. An outline of the steps:
(§1)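 Tag-free Xenopus IRBP second module (residues 313–612; His-tag cut by TEV protease), expressed in E. coli BLR(DE3) at 22°C for 18 h and purified on nickel then Q Sepharose columns. Titrated with all-trans retinol (fresh ethanol stock) and read by energy transfer (ex 280 nm, em 480 nm). Runs alternated between the two mutants, three per mutant, then averaged. Kd and N from a nonlinear least-squares fit to a single-class, noninteracting-site equation.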

In assay [10] the target is W587F X2IRBP. Description: Energy transfer titration, W587F mutant. In kind it is binding, Xenopus. The conditions noted are these: read-out: Kd, Energy Transfer, all-trans retinol, Figure 4. An outline of the steps:
as §1

Setting [11] is: 11-cis retinol, X2IRBP of wild-type sequence, Figure 6.

As for `CC1=C(/C=C/C(C)=C/C=C\C(C)=C\CO)C(C)(C)CCC1` [11-cis retinol], the Kd in assay [1] (setting [11]) turned out to be 77 ± 15 nM; in [2] (setting [11]) it was 42 ± 9 nM; in [3] (read-out: Kd, Enhancement, 11-cis retinol, excitation 324 nm, emission 475 nm, Figure 7), 218 ± 62 nM; in assay [4] it was 132 ± 56 nM; in assay [5] (read-out: Kd, Quenching, 11-cis retinol, excitation 280 nm, emission 340 nm, Figure 7), 24 ± 10 nM.

As for `CCCCCCCC/C=C\CCCCCCCC(=O)O` [oleic acid], in assay [6], the “Manner of inhibition of 11-cis and all-trans retinol binding to X2IRBP” value is on record as “noncompetitive”.

For the compound `CC1=C(/C=C/C(C)=C/C=C/C(C)=C/CO)C(C)(C)CCC1` [all-trans retinol], the Kd in [1] (all-trans retinol, excitation 330 nm, emission 480 nm, Figure 4) amounted to 70 ± 20 nM; in assay [2] (all-trans retinol, Figure 4), 8 ± 3 nM; in assay [7], 33 ± 8 nM; in [3] (read-out: Kd, Enhancement, all-trans retinol, titrations of Figure 4), 450 ± 110 nM; in assay [9], 290 ± 80 nM; in [5] (read-out: Kd, Quenching, all-trans retinol, titrations of Figure 4), 50 ± 10 nM. Also, in [10], the Kd came out at 100 ± 10 nM. Besides, the “Quenching of tryptophan fluorescence (result in words)” value in [8] is on record as “No significant quenching”.
